Assay outcomes as filed in PubChem.
Jurkat tox 60K: reduces viability or proliferation of Jurkat cells. inhibition, % at 4 µM. 56,000 tested, 1.2% active. Jurkat E6.1 viability, ATP luminescence, 48 h;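 active = inhibition above the mean inhibition of all tested compounds plus 3 SD, cut at about 28% in these data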
H69AR growth 86K: blocks growth of human H69AR lung tumor cells | H69AR lung tumor viability, ATP luminescence, 72 h; active compounds read low | viability, % at 10 µM | 85,000 tested, 6% active | AID 598;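 active = viability at or below 40%; inactive = viability above 40%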;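 note: multidrug resistant small cell line overexpressing MRP-1 efflux transporter; 100% = mean luminescence of untreated control wells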
HUVEC prolif 384: human endothelial cell proliferation inhibition | HUVEC proliferation, CellTiter-Glo luminescence, 72 h; active compounds read low | 86,000 tested, 1.1% active | AID 648 | viability, % at 10 µM (by protocol);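 active = viability at or below 30%; inactive = viability above 30%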;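 note: 100% = median luminescence of DMSO-only cell control wells on each plate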
Lung fibro prol: blocks proliferation of human lung fibroblasts. AID 719. 85,000 tested, 1.1% active. viability, % at 10 µM. LL 47 human lung fibroblast viability, ATP luminescence; active compounds read low;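 active = viability at or below 50% in the single dose screen; inactive = viability above 50%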;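 note: compound exposure lasted 72 h before the ATP readout; 100% = median luminescence of untreated cell-only wells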
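test system = LL 47 human lung fibroblasts | amount = 1,150 fibroblasts seeded per well | medium = 15% FBS in IMEM | times = overnight cell rest, 72 h compound treatment at 37 °C | measured by = CellTiter-Glo luminescence measuring cellular ATP | read-out = viability percentage against median untreated-cell control | benchmarks = cell-only wells, no compound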
* hit, by the source's call; x = no result given. Compounds with a hit are over-represented: about 6.4% of the library has one in this group of screens.

SMILES	Jurkat tox 60K	H69AR growth 86K	HUVEC prolif 384	Lung fibro prol
Cc1nn(C)c(C)c1NC(=O)CSc1nc(Cc2ccccc2)nc2c1cnn2-c1ccccc1	5.6	5.3*	86.6	87.2
COc1ccc(-c2nc3oc4cc(OC)ccc4c(=O)c3c(=O)n2Cc2ccco2)cc1	0.4	3.8*	102.2	100.2
CC1c2[nH]c3ccccc3c2CCN1C(=O)Nc1ccccc1 (configuration not stated)	-1.2	25.3*	81.6	99.1
CCOc1ccccc1NC(=O)CC(O)(C(F)(F)F)C(F)(F)F	x	90.4	93.2	102.1
COc1ccc(S(=O)(=O)Nc2nncs2)cc1	1.9	86.1	85.4	96.4
CCN(CCNC(=O)C1CCN(S(C)(=O)=O)CC1)c1ccccc1	-8.5	96.0	95.9	98.5
CCOC(=O)c1ccc2ncc(C(=O)OCC)c(NCc3ccco3)c2c1	-3.1	36.2*	65.2	105.1
O=C(Cc1sc(-c2ccccc2Cl)nc1-c1ccccc1)Nc1ccccc1	x	44.9	66.2	23.3*
O=C(CS(=O)(=O)c1ccccc1)c1ccc2c(c1)OCCO2	5.6	89.5	82.9	89.9
Cc1nn(Cc2ccc(F)cc2)c(C)c1NC(=O)c1cc(-c2ccc3c(c2)OCO3)on1	7.5	86.3	67.9	97.8
Cc1cc(C)c(S(=O)(=O)n2ccc3ccccc32)c(C)c1	x	7.8*	88.7	97.8
COc1ccc(C(c2c[nH]c3ccccc23)c2c[nH]c3ccccc23)cc1O	x	7.2*	36.6	82.0
CCc1ccccc1N1CSC2=C(C#N)C(c3ccccc3F)CC(=O)N2C1 (configuration not stated)	-5.8	28.6*	82.4	97.3
O=C(CSc1nc(-c2ccccc2)c(-c2ccccc2)[nH]1)N1CCN(S(=O)(=O)c2ccccc2)CC1	x	54.4	77.6	108.2
CC(=O)Nc1ccc(N2C(C(C)=O)=NN(c3ccc(Cl)cc3)C2c2sccc2C)cc1 (configuration not stated)	x	37.6*	53.8	93.8
CN1CC=C2C(C#N)=C(N)C(C#N)(C#N)C(c3ccsc3)C2C1 (configuration not stated)	x	60.1	93.6	95.4
O=C(c1ccco1)N1CCN(c2nc(-c3ccc(F)cc3)cs2)CC1	x	97.8	112.2	103.2
COc1cccc(-c2nc(CS(=O)(=O)CC(=O)Nc3cc(C)ccc3C)c(C)o2)c1	3.7	20.1*	94.7	103.4
O=c1[nH]c2cc3c(cc2cc1CN(Cc1ccccc1)Cc1nnnn1Cc1ccco1)OCCO3	4.5	45.0	69.3	92.6
CCOc1nc(Nc2ccc(OC)c(Cl)c2)nc(N2CCN(c3ccc(OC)cc3)CC2)n1	x	78.1	95.4	94.1
COc1ccc(C2CC(c3c(O)cc(C)oc3=O)=NCCS2)c(OC)c1 (configuration not stated)	94.6*	24.4*	48.0	47.9*
COc1ccc2c(=O)c3c(=O)n(Cc4ccco4)c(-c4ccco4)nc3oc2c1	x	71.3	85.5	112.2
CCC(C)(C)n1nnnc1C(c1ccc(O)c(OC)c1)N1CCN(c2nc3ccccc3s2)CC1 (configuration not stated)	6.4	14.1*	93.0	94.5
O=C(Nc1ccc(S(=O)(=O)N2CCN(Cc3ccccc3)CC2)cc1)c1cnccn1	16.4	99.7	101.0	93.2
Cn1c(=O)c2c(nc(SCCCC#N)n2Cc2c(F)cccc2Cl)n(C)c1=O	2.6	51.1	90.4	94.9
SMILES	Jurkat tox 60K	H69AR growth 86K	HUVEC prolif 384	Lung fibro prol
Cc1ccc(O)c(C(=O)CC(=O)c2cccc(F)c2)c1	5.6	13.1*	14.7*	69.8
CCCCCCn1c(NCC)nc2c1c(=O)n(C)c(=O)n2C	77.6*	61.7	79.9	86.2
O=C(CS(=O)c1ccc(C(F)(F)F)cc1[N+](=O)[O-])Oc1ccc(Cl)cc1 (configuration not stated)	x	20.6*	58.2	88.2
COCCCNC(=O)c1sc2ncnc(N3CCc4ccccc4C3)c2c1C	x	27.7*	59.8	67.6
COC(=O)[C@H](C)NC(=O)Nc1cccc(C(F)(F)F)c1	-4.0	90.6	103.6	103.6
N#CC1=C(N)NC(SCc2ccc(Cl)cc2)=C(C#N)C12CCCCC2	x	13.1*	44.5	85.1
CCN1C=CC(=C2C(=O)c3ccccc3C2=O)C=C1	32.6	27.1*	61.2	68.7
O=C(c1cn(-c2ccccc2)nc1-c1cccs1)N1CCN(c2ccccc2)CC1	x	10.6*	53.1	75.4
CCOc1ccc(NC(=O)c2cc3c(C)nc4ccccc4c3o2)cc1	x	29.8*	73.9	70.6
CCOC(=O)c1c(C)c(C(=O)Nc2ccc(N(C)C)cc2)c(C)n1CC	58.7*	18.9*	54.3	56.5
COc1ccc(C(=O)c2coc3ccc(O)c(CN4CCCC4)c23)cc1	4.5	67.2	86.3	95.2
CCC(C)NS(=O)(=O)c1ccc(-c2csnn2)s1 (configuration not stated)	x	96.5	96.3	103.7
COc1ccccc1/C=c1\sc2nc(-c3cccs3)nn2c1=O	-1.6	99.4	82.8	91.6
Cc1ccc2cccc(NC(=S)NC(=O)c3c(Br)cnn3C)c2n1	x	26.1*	61.7	81.8
CCOC(=O)c1[nH]c(C)c(C(=O)Nc2ccc(C)c(Cl)c2)c1C	5.5	31.9*	61.6	79.5
N=c1nc(N)nc2n1NC(c1ccc(F)cc1)=CS2	x	93.1	29.8*	90.7
COc1cc2nc(NC(=O)c3ccccc3)[nH]c(=O)c2cc1OC	x	64.8	102.7	101.1
O=C(CSc1nnc(COc2ccc(F)cc2)o1)N1c2ccccc2CCc2ccccc21	19.3	1.9*	109.0	83.7
Cc1ccc(Cl)cc1N1CCN(C(=O)CN(C2CCCCC2)S(C)(=O)=O)CC1	x	73.4	88.0	93.1
CCOC(=O)C1CCCN(c2nc3ccccc3nc2C(C#N)C(=O)OCCOC)C1 (configuration not stated)	x	75.2	25.4*	53.6
Cc1ccccc1C(=O)NCc1nnc(SCC(=O)N2c3ccccc3Sc3ccccc32)n1C	x	101.1	85.7	96.4
CN(c1cccc(Cl)c1)S(=O)(=O)c1cccc(C(=O)NC2=NCCS2)c1	x	39.8*	89.2	100.5
CCCCCNc1nc(NCCCO)c(C#N)c2c1CN(C)CC2	x	79.0	92.5	96.9
COc1ccccc1N(C)S(=O)(=O)c1ccc(C(=O)NC2=NCCS2)cc1	x	81.1	106.6	105.0
Cc1nc([N+](=O)[O-])c(Br)n1CC(=O)c1ccc(Cl)cc1	x	1.2*	77.1	77.2
SMILES	Jurkat tox 60K	H69AR growth 86K	HUVEC prolif 384	Lung fibro prol
COc1ccccc1-c1cc2ccccc2[nH]1	x	90.9	81.0	87.5
COC(=O)c1cc(OC)c(OC)cc1NC(=O)c1ccc(C)cc1	x	16.2*	68.3	94.0
CCOc1ccc(-c2nc(=S)[nH][nH]2)cc1	1.6	39.8*	91.7	101.7
CCOC(=O)c1sc(SCC(=O)Nc2ccc(N(C)C)cc2)nc1N	-3.1	57.9	81.0	36.5*
CN(C(=S)NC1=CCS(=O)(=O)C1)C1CCCCC1	x	83.2	84.7	97.4
Cc1nc2ccccc2c(=O)n1/N=C/c1cccnc1	x	96.7	106.5	101.4
CC1CC(C)(C)Nc2ccc(OC(=O)c3ccco3)cc21 (configuration not stated)	9.0	1.1*	5.7*	1.7*
